Among the data in ChEMBL document CHEMBL1136882, “Mechanism-based inhibitors of serine proteases with high selectivity through optimization of S' subsite binding” (Bioorg Med Chem, 2009) are inhibition, Ratio and Activity values, retold here.

Assay [1] deals with T1, Neutrophil elastase (Homo sapiens) (UniProt P08246).
T1 sequence (whole entry): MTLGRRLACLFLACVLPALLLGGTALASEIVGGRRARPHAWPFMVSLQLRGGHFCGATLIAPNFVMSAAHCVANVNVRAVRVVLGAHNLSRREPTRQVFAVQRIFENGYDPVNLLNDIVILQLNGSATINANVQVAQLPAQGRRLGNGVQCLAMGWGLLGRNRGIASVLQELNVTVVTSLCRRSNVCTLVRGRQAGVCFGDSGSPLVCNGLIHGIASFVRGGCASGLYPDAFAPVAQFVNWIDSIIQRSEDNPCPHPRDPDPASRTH
As to the kind of experiment: Inhibition of human neutrophil elastase at inhibitor to enzyme ratio of 500 after 30 mins. The essentials: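 HNE treated with inhibitor for 30 min at [I]/[E] ratio 500. Residual activity then measured with MeOSuc-AAPV-pNA in 0.1 M HEPES/0.5 M NaCl pH 7.25, reading absorbance at 410 nm.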

Assay [2] concerns the target T2, Myeloblastin (Homo sapiens) (UniProt P24158).
T2 sequence (whole entry): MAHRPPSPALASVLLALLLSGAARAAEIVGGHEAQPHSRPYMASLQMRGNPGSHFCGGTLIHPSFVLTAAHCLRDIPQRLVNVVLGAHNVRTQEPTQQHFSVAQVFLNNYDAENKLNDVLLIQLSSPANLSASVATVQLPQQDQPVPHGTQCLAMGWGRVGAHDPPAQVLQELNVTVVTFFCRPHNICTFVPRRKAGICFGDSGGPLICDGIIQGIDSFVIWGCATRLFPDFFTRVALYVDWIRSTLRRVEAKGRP
Put plainly: Inhibition of human PR3 at inhibitor to enzyme ratio of 500 after 30 mins. A digest of the protocol:
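PR3 (34.5 nM final, from 0.1 M phosphate pH 6.50 stock) preincubated 30 min with inhibitor at [I]/[E] 500 (8.62 μM final). Buffer 0.1 M HEPES/0.5 M NaCl pH 7.25 with DMSO and DTNB. Substrate Boc-Ala-Ala-NVa-SBzl; absorbance read at 410 nm for 2 min. % remaining activity = (v/v0)×100 against a DMSO-only run; duplicate or triplicate.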

The target in assay [3] is T1, Neutrophil elastase (Homo sapiens). Put plainly: Inhibition of human neutrophil elastase assessed as ratio of observed rate constant to drug concentration by incubation method. Set-up: unit not given here. A digest of the protocol:
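HNE incubated with excess inhibitor in 0.1 M HEPES/0.5 M NaCl pH 7.25 with DMSO in a constant-temperature bath (stocks: 70 μM enzyme, 3.5 mM inhibitor). Aliquots taken over time and assayed with MeOSuc-AAPV-pNA, read at 410 nm for 60 s. kobs taken from ln([E]t/[E]0) = −kobs·t; reported as kobs/[I].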

The target is the same in assay [4]. Put plainly: Irreversible inhibition of human neutrophil elastase at 37 uM. The following applies: TDE = time-dependent effect. The essentials: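 Inhibitor (37 μM) incubated with HNE (700 nM) in 0.1 M HEPES/0.5 M NaCl pH 7.25, 1% DMSO. Aliquots taken over time and assayed with MeOSuc-AAPV-pNA at 410 nm. Results plotted as percent remaining activity versus time.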

Assay [5] has the same target. As to the kind of experiment: Inhibition of human neutrophil elastase assessed as ratio of kinact to Ki by progressive curve method. A digest of the protocol:
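Progress curves run with 10 nM HNE and 105 μM MeOSuc-AAPV-pNA in 0.1 M HEPES/0.5 M NaCl pH 7.25, 2.5% DMSO, over several [I]/[E] ratios. p-Nitroaniline release followed continuously at 410 nm. kobs obtained by nonlinear fit of A vs t; kobs/[I] corrected for substrate concentration to give kinact/KI. Duplicate determinations.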

Active and inactive are the calls of the source. The rule behind the calls is not given here.

Turning to `CCC[C@H]1C(=O)N(C(CCC(=O)OC)Sc2ccc(OC)cc2)S(=O)(=O)N1C` (stereo partly drawn), the inhibition entry in assay [1] was “Active”. Moreover, the inhibition result in assay [2] was “inactive”. Besides, the Ratio in assay [3] amounted to 70.
On the same counts, the results for `CCC[C@H]1C(=O)N(C(CCC(=O)OC)Sc2ccc(F)cc2)S(=O)(=O)N1C` (stereo partly drawn) are “Active”, “inactive” and 320.
The matching figures for `CCC[C@H]1C(=O)N(C(CCC(=O)OC)Sc2ccc(NC(=O)OC(C)(C)C)cc2)S(=O)(=O)N1C` (stereo partly drawn): “Active”, “inactive” and 170.
As to `CCC[C@H]1C(=O)N(C(CCC(=O)OC)Sc2ccc(NC(=O)c3ccccc3C(=O)O)cc2)S(=O)(=O)N1C` (stereo partly drawn), in assay [1], the inhibition result is “Active”. Moreover, in assay [2], the inhibition result is “inactive”. In addition, the Ratio in assay [3] came out at 260.
The matching figures for `CCC[C@H]1C(=O)N(C(CCC(=O)OC)Sc2ccc(NC(=O)NCCc3ccccc3)cc2)S(=O)(=O)N1C` (stereo partly drawn): “Active”, “inactive” and 150.
For the molecule `COC(=O)CCC(Sc1ccc(Cl)cc1)N1C(=O)[C@H](CC(C)C)N(C)S1(=O)=O` (stereo partly drawn), in assay [1], the inhibition result is “Active”. For the same molecule, in assay [2], the inhibition result is “inactive”. In addition, the Activity entry in assay [4] was “tde”. Also, the Ratio in assay [5] came out at 4580.
Take `CCC[C@H]1C(=O)N(C(CCC(=O)OC)Sc2ccc(N)cc2)S(=O)(=O)N1C` (stereo partly drawn): in assay [1], the inhibition result was “Active”. Moreover, in assay [2], the inhibition entry was “inactive”. The Ratio in assay [3] worked out at 110.
On to `CCC[C@H]1C(=O)N(C(CCC(=O)OC)Sc2ccc(Cl)cc2)S(=O)(=O)N1C` (stereo partly drawn), for which the inhibition entry in assay [1] is “Active”. Further, in assay [2], the inhibition result is “inactive”. Also, the Ratio in assay [3] turned out to be 20.
As to `CCC[C@H]1C(=O)N(C(CCC(=O)OC)Sc2ccc(NC(=O)CCC(=O)O)cc2)S(=O)(=O)N1C` (stereo partly drawn), the inhibition entry in assay [1] was “Active”. In addition, the inhibition result in assay [2] is “inactive”. In addition, the Ratio in assay [3] turned out to be 300.
